Test [1] has as its system Staphylococcus aureus. Nature of the test: Antibacterial activity against methicillin-resistant Staphylococcus aureus after 18 hrs by agar microdilution method. It counts as functional. A digest of the protocol: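 MRSA clinical isolate from Songklanakarin Hospital. Compounds were dissolved in DMSO, serially 2-fold diluted and mixed 1:100 into melted Mueller-Hinton agar, giving final concentrations of 128 to 0.03 μg/mL. Inoculum was spotted onto the agar and incubated at 35 °C for 18 h. MIC was the lowest concentration with no visible growth. Vancomycin was the positive control; DMSO-agar was the growth control.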

Test [2] has as its system Staphylococcus aureus. Nature of the test: Antibacterial activity against methicillin-resistant Staphylococcus aureus at 32 ug/mL after 18 hrs by agar microdilution method. It counts as functional, organism-based.
Test [3] concerns Staphylococcus aureus. Nature of the test: Antibacterial activity against methicillin-resistant Staphylococcus aureus at 16 ug/mL after 18 hrs by agar microdilution method. Type of test: functional, organism-based.

The values that follow come from ChEMBL document CHEMBL1147256, “Antibacterial xanthones from the leaves of Garcinia nigrolineata” (2003).

Each structure is given as a SMILES string. Values after ≈ are worked out from the molar mass of the structure shown. Active and inactive are the calls of the source. The calls are words filed in the database; no cut-off is given here.

For orientation: MIC means the least concentration at which growth counts as inhibited. Read a high MIC as weaker potency.

On to `COC(C)(C)CCc1ccc(O)c2oc3cc(O)c(CC=C(C)C)c(O)c3c(=O)c12`, for which, in the test on Staphylococcus aureus [1], the outcome was inactive.
The same measure, in the same setting: as for `CC(C)=CCc1ccc(O)c2oc3cc4c(c(O)c3c(=O)c12)C=CC(C)(C)O4`, the entry is “inactive”.
Turning to `CC(C)=CCc1c2c(c3oc4c(O)cccc4c(=O)c3c1O)C=CC(C)(C)O2`, the result in the test on Staphylococcus aureus [2] was Active.
Take `CC(C)=CCc1ccc(O)c2oc3cc4c(c(O)c3c(=O)c12)CCC(C)(C)O4`: the result in the test on Staphylococcus aureus [1] was inactive.
Same read-out and setting: as for `CC(C)(O)CCc1ccc(O)c2oc3cc4c(c(O)c3c(=O)c12)C=CC(C)(C)O4`, the entry is “inactive”.
Compound `CC(C)=CCc1c(O)cc2oc3c(O)ccc(CCC(C)(C)O)c3c(=O)c2c1O` [NIGROLINEAXANTHONE N] had an MIC in the test with Staphylococcus aureus [1] of 4 µg/mL (≈ 10 µM).
Take `CC(C)(O)CCc1c2c(c(O)c3c(=O)c4cccc(O)c4oc13)CCC(C)(C)O2`: in the test with Staphylococcus aureus [1], the result was inactive.
`CC(C)=CCc1c(O)c(CC=C(C)C)c2oc3c(O)cccc3c(=O)c2c1O`: the result in the test on Staphylococcus aureus [3] was Active.
In the case of `CC(C)=CCc1c2c(c3oc4c(O)cccc4c(=O)c3c1O)CCC(C)(C)O2`, the outcome in the test on Staphylococcus aureus [1] was inactive.
On the same count and under the same terms, as for `CC(C)(O)CCc1ccc(O)c2oc3cc4c(c(O)c3c(=O)c12)CCC(C)(C)O4`, the entry is “inactive”.
Still for that read-out and setting: as for `CC(C)=CCC/C(C)=C/CCC1(C)C=Cc2c(cc(O)c3c(=O)c4cccc(O)c4oc23)O1` (configuration not stated), the entry is “inactive”.
Same read-out and setting: as for `CCOC(C)(C)CCc1c(O)cc2oc3c(O)ccc(CCC(C)(C)O)c3c(=O)c2c1O`, the entry is “inactive”.
